Laboratory results published in ChEMBL document CHEMBL5724801, “EUbOPEN Chemogenomics Library - Multiplex” (2024).
Where “and” joins values, the source holds several entries; their conditions need not be identical. Equal values may be shown once.

Legend:
Fibroblast = assay: Multiplex assay against human fibroblast; type: toxicity, cell-based
Summary of the method: (§1)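 Hoechst33342, BioTracker Green Microtubule Cytoskeleton Dye, MitoTracker Red and Annexin V Alexa Fluor 680 were added to live cells at seeding, and imaging on a CQ1 microscope at 37°C and 5% CO2 followed compound addition. Gating by CellPathfinder machine learning separated cells into Hoechst high-intensity objects or normal cells, then normal cells into healthy, pyknosed or fragmented nuclei, then pyknosed cells into mitotic or apoptotic. Per cents of healthy-nucleus cells are reported for the tubulin, mitochondrial-mass and membrane-permeability phenotypes.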

HEK-293T = assay: Multiplex assay against HEK293T; type: toxicity, cell-based; settings: human; summary of the method: as §1
[1] = 12 h, 1 µM, compound concentration 1 uM
[2] = 12 h, 10 µM, compound concentration 10 uM
[3] = 24 h, 1 µM, compound concentration 1 uM
[4] = 24 h, 10 µM, compound concentration 10 uM
[5] = 48 h, 1 µM, compound concentration 1 uM
[6] = 48 h, 10 µM, compound concentration 10 uM

Compound: Cc1cc(NC(=O)NCCN2CCC(O)(Cc3ccccc3)CC2)c2ccccc2n1 [PALOSURAN]
- Population Apoptotic (%) (Fibroblast; [1]): 37% and 40%
- Population Fragmented Nuclei (%) (Fibroblast; [1]): 10% and 26%
- Population Healthy Nuclei (%) (Fibroblast; [1]): 77% and 44%
- Population Hoechst High Intensity Objects (%) (Fibroblast; [1]): 2% and 9%
- Population Membrane Permeable-Phenotype (%) (Fibroblast; [1]): 3% and 1%
- Population Mitotic Cells (%) (Fibroblast; [1]): 62% and 59%
- Population Normal (%) (Fibroblast; [1]): 97% and 90%
- Population Pyknosed Nuclei (%) (Fibroblast; [1]): 12% and 28%
- Population Tubulin-Different-Phenotype (%) (Fibroblast; [1]): 19% and 46%
- Total Cell Count (Fibroblast; [1]): 133 and 143
- Population Apoptotic (%) (Fibroblast; [2]): 40% and 41%
- Population Fragmented Nuclei (%) (Fibroblast; [2]): 14% and 28%
- Population Healthy Nuclei (%) (Fibroblast; [2]): 69% and 49%
- Population Hoechst High Intensity Objects (%) (Fibroblast; [2]): 1% and 6%
- Population Membrane Permeable-Phenotype (%) (Fibroblast; [2]): 0% and 3%
- Population Mitochondria Different-Phenotype (%) (Fibroblast; [2]): 13% and 3%
- Population Mitotic Cells (%) (Fibroblast; [2]): 59% and 58%
- Population Normal (%) (Fibroblast; [2]): 98% and 93%
- Population Pyknosed Nuclei (%) (Fibroblast; [2]): 15% and 22%
- Population Tubulin-Different-Phenotype (%) (Fibroblast; [2]): 37% and 51%
- Total Cell Count (Fibroblast; [2]): 178 and 113
- Population Apoptotic (%) (Fibroblast; [3]): 53% and 40%
- Population Fragmented Nuclei (%) (Fibroblast; [3]): 15% and 27%
- Population Healthy Nuclei (%) (Fibroblast; [3]): 73% and 50%
- Population Hoechst High Intensity Objects (%) (Fibroblast; [3]): 2% and 6%
- Population Mitochondria Different-Phenotype (%) (Fibroblast; [3]): 0% and 21%
- Population Mitotic Cells (%) (Fibroblast; [3]): 46% and 60%
- Population Normal (%) (Fibroblast; [3]): 97% and 93%
- Population Pyknosed Nuclei (%) (Fibroblast; [3]): 10% and 22%
- Total Cell Count (Fibroblast; [3]): 129 and 119
- Population Apoptotic (%) (Fibroblast; [4]): 42% and 60%
- Population Fragmented Nuclei (%) (Fibroblast; [4]): 14% and 30%
- Population Healthy Nuclei (%) (Fibroblast; [4]): 77% and 47%
- Population Hoechst High Intensity Objects (%) (Fibroblast; [4]): 1% and 3%
- Population Membrane Permeable-Phenotype (%) (Fibroblast; [4]): 0% and 3%
- Population Mitochondria Different-Phenotype (%) (Fibroblast; [4]): 8% and 1%
- Population Mitotic Cells (%) (Fibroblast; [4]): 57% and 40%
- Population Normal (%) (Fibroblast; [4]): 98% and 96%
- Population Pyknosed Nuclei (%) (Fibroblast; [4]): 8% and 22%
- Population Tubulin-Different-Phenotype (%) (Fibroblast; [4]): 37% and 48%
- Total Cell Count (Fibroblast; [4]): 178 and 117
- Population Apoptotic (%) (Fibroblast; [5]): 50% and 61%
- Population Fragmented Nuclei (%) (Fibroblast; [5]): 16% and 42%
- Population Healthy Nuclei (%) (Fibroblast; [5]): 72% and 44%
- Population Hoechst High Intensity Objects (%) (Fibroblast; [5]): 3% and 7%
- Population Membrane Permeable-Phenotype (%) (Fibroblast; [5]): 0% and 14%
- Population Mitotic Cells (%) (Fibroblast; [5]): 50% and 38%
- Population Normal (%) (Fibroblast; [5]): 96% and 92%
- Population Pyknosed Nuclei (%) (Fibroblast; [5]): 11% and 13%
- Total Cell Count (Fibroblast; [5]): 126 and 149
- Population Apoptotic (%) (Fibroblast; [6]): 55% and 61%
- Population Fragmented Nuclei (%) (Fibroblast; [6]): 19% and 38%
- Population Healthy Nuclei (%) (Fibroblast; [6]): 69% and 44%
- Population Hoechst High Intensity Objects (%) (Fibroblast; [6]): 5% and 2%
- Population Membrane Permeable-Phenotype (%) (Fibroblast; [6]): 0% and 2%
- Population Mitochondria Different-Phenotype (%) (Fibroblast; [6]): 10% and 6%
- Population Mitotic Cells (%) (Fibroblast; [6]): 44% and 38%
- Population Normal (%) (Fibroblast; [6]): 94% and 97%
- Population Pyknosed Nuclei (%) (Fibroblast; [6]): 10% and 16%
- Population Tubulin-Different-Phenotype (%) (Fibroblast; [6]): 36% and 61%
- Total Cell Count (Fibroblast; [6]): 186 and 112
- Population Apoptotic (%) (HEK-293T; [1]): 36% and 48%
- Population Fragmented Nuclei (%) (HEK-293T; [1]): 7% and 9%
- Population Healthy Nuclei (%) (HEK-293T; [1]): 77% and 81%
- Population Hoechst High Intensity Objects (%) (HEK-293T; [1]): 6% and 9%
- Population Membrane Permeable-Phenotype (%) (HEK-293T; [1]): 0%
- Population Mitochondria Different-Phenotype (%) (HEK-293T; [1]): 42% and 57%
- Population Mitotic Cells (%) (HEK-293T; [1]): 63% and 52%
- Population Normal (%) (HEK-293T; [1]): 93% and 90%
- Population Pyknosed Nuclei (%) (HEK-293T; [1]): 14% and 8%
- Population Tubulin-Different-Phenotype (%) (HEK-293T; [1]): 25% and 26%
- Total Cell Count (HEK-293T; [1]): 373 and 326
- Population Apoptotic (%) (HEK-293T; [2]): 38% and 61%
- Population Fragmented Nuclei (%) (HEK-293T; [2]): 5%
- Population Healthy Nuclei (%) (HEK-293T; [2]): 81% and 75%
- Population Hoechst High Intensity Objects (%) (HEK-293T; [2]): 8%
- Population Membrane Permeable-Phenotype (%) (HEK-293T; [2]): 0%
- Population Mitochondria Different-Phenotype (%) (HEK-293T; [2]): 53% and 76%
- Population Mitotic Cells (%) (HEK-293T; [2]): 61% and 38%
- Population Normal (%) (HEK-293T; [2]): 91%
- Population Pyknosed Nuclei (%) (HEK-293T; [2]): 12% and 18%
- Population Tubulin-Different-Phenotype (%) (HEK-293T; [2]): 41% and 42%
- Total Cell Count (HEK-293T; [2]): 461 and 346
- Population Apoptotic (%) (HEK-293T; [3]): 17% and 46%
- Population Fragmented Nuclei (%) (HEK-293T; [3]): 9% and 10%
- Population Healthy Nuclei (%) (HEK-293T; [3]): 78% and 76%
- Population Hoechst High Intensity Objects (%) (HEK-293T; [3]): 6% and 4%
- Population Membrane Permeable-Phenotype (%) (HEK-293T; [3]): 0%
- Population Mitochondria Different-Phenotype (%) (HEK-293T; [3]): 24% and 45%
- Population Mitotic Cells (%) (HEK-293T; [3]): 82% and 53%
- Population Normal (%) (HEK-293T; [3]): 93% and 95%
- Population Pyknosed Nuclei (%) (HEK-293T; [3]): 11% and 13%
- Population Tubulin-Different-Phenotype (%) (HEK-293T; [3]): 19% and 14%
- Total Cell Count (HEK-293T; [3]): 511 and 343
- Population Apoptotic (%) (HEK-293T; [4]): 35% and 51%
